Results from ChEMBL document CHEMBL3351454, “Design, synthesis, antimicrobial evaluation and molecular docking studies of some new thiophene, pyrazole and pyridone derivatives bearing sulfisoxazole moiety” (2014).
In brackets after ≈: the same amount, converted by molar mass.

Legend:
Type in all cases: functional
Proteus vulgaris [1] = experiment: Antimicrobial activity against Proteus vulgaris RCMB 010085 assessed as inhibition zone at 5 mg/ml after 24 hrs; details: RCMB 010085, 24 h, read-out: IZ
Outline: (§1)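 Agar diffusion on nutrient agar seeded with 10^6 CFU/mL bacteria. Filter-paper disks were loaded with 100 µL of a 5 mg/mL compound solution in DMF, with a DMF-only control. Incubation was 37 °C for 24 h. Inhibition zone in mm (mean ± SD, triplicate plates) was measured beyond the 6 mm diameter.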

Bacillus subtilis [2] = experiment: Antimicrobial activity against Bacillis subtilis RCMB 010067 assessed as inhibition zone at 5 mg/ml after 24 hrs; details: RCMB 010067, 24 h, read-out: IZ; outline: as §1
Escherichia coli [3] = experiment: Antimicrobial activity against Escherichia coli RCMB 010052 assessed as absence of turbidity after 24 hrs; details: RCMB 010052, 24 h
Outline: (§2)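 Broth microdilution in Müller–Hinton broth. DMF stocks at 1000 µg/mL were diluted in broth to give twofold serial dilutions over 500–0.007 µg/mL. Bacterial inoculum was about 10^6 CFU/mL in 96-well plates, sealed and incubated at 37 °C for 24 h in a humid chamber. MIC was taken as the lowest concentration with no visible turbidity. DMF and uninoculated-medium controls were included. Only compounds giving zones >10 mm were tested.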

[4] = test system: Staphylococcus epidermidis; experiment: Antimicrobial activity against Staphylococcus epidermidis RCMB 010024 assessed as absence of turbidity after 24 hrs; details: RCMB 010024, 24 h; outline: as §2
[5] = test system: Syncephalastrum racemosum; experiment: Antifungal activity against Syncephalastrum racemosum RCMB 05922 assessed as inhibition zone at 5 mg/ml after 48 hrs; details: RCMB 05922, 48 h, read-out: IZ
Geotrichum candidum [6] = experiment: Antifungal activity against Geotrichum candidum RCMB 05097 assessed as absence of turbidity after 48 hrs; details: RCMB 05097, 48 h
Outline: as §2, with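 “Sabouraud liquid medium.” for “Müller–Hinton broth.”, “Fungal” for “Bacterial”, “10^4” for “10^6”, “25” for “37”, “48” for “24”, “included.” for “included. Only compounds giving zones >10 mm were tested.”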

Bacillus subtilis [7] = experiment: Antimicrobial activity against Bacillis subtilis RCMB 010067 assessed as absence of turbidity after 24 hrs; details: RCMB 010067, 24 h; outline: as §2
Proteus vulgaris [8] = experiment: Antimicrobial activity against Proteus vulgaris RCMB 010085 assessed as absence of turbidity after 24 hrs; details: RCMB 010085, 24 h; outline: as §2
Aspergillus fumigatus [9] = experiment: Antifungal activity against Aspergillus fumigatus RCMB 02568 assessed as inhibition zone at 5 mg/ml after 48 hrs; details: RCMB 02568, 48 h, read-out: IZ
Outline: (§3)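 Disk diffusion on nutrient agar seeded with 10^4 CFU/mL fungus. Sterile filter-paper disks carried 100 µL of a 5 mg/mL DMF solution, and DMF alone served as control. Plates were incubated at 25 °C for 48 h. Mean inhibition zone in mm ± SD was read beyond the 6 mm diameter, in triplicate.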

Geotrichum candidum [10] = experiment: Antifungal activity against Geotrichum candidum RCMB 05097 assessed as inhibition zone at 5 mg/ml after 48 hrs; details: RCMB 05097, 48 h, read-out: IZ; outline: as §3
Streptococcus pneumoniae [11] = experiment: Antimicrobial activity against Streptococcus pneumoniae RCMB 010010 assessed as absence of turbidity after 24 hrs; details: RCMB 010010, 24 h; outline: as §2
Streptococcus pneumoniae [12] = experiment: Antimicrobial activity against Streptococcus pneumoniae RCMB 010010 assessed as inhibition zone at 5 mg/ml after 24 hrs; details: RCMB 010010, 24 h, read-out: IZ; outline: as §1
Klebsiella pneumoniae [13] = experiment: Antimicrobial activity against Klebsiella pneumoniae RCMB 010093 assessed as absence of turbidity after 24 hrs; details: RCMB 010093, 24 h; outline: as §2
[14] = test system: Staphylococcus epidermidis; experiment: Antimicrobial activity against Staphylococcus epidermidis RCMB 010024 assessed as inhibition zone at 5 mg/ml after 24 hrs; details: RCMB 010024, 24 h, read-out: IZ; outline: as §1
[15] = test system: Syncephalastrum racemosum; experiment: Antifungal activity against Syncephalastrum racemosum RCMB 05922 assessed as absence of turbidity after 48 hrs; details: RCMB 05922, 48 h
Aspergillus fumigatus [16] = experiment: Antifungal activity against Aspergillus fumigatus RCMB 02568 assessed as absence of turbidity after 48 hrs; details: RCMB 02568, 48 h
Outline: as §2, with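 “Sabouraud liquid medium.” for “Müller–Hinton broth.”, “Fungal” for “Bacterial”, “10^4” for “10^6”, “25” for “37”, “48” for “24”, “included.” for “included. Only compounds giving zones >10 mm were tested.”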

Escherichia coli [17] = experiment: Antimicrobial activity against Escherichia coli RCMB 010052 assessed as inhibition zone at 5 mg/ml after 24 hrs; details: RCMB 010052, 24 h, read-out: IZ; outline: as §1
Klebsiella pneumoniae [18] = experiment: Antimicrobial activity against Klebsiella pneumoniae RCMB 010093 assessed as inhibition zone at 5 mg/ml after 24 hrs; details: RCMB 010093, 24 h, read-out: IZ; outline: as §1

MIC (Escherichia coli [3])	MIC [4]	MIC (Geotrichum candidum [6])	MIC (Bacillus subtilis [7])	MIC (Proteus vulgaris [8])	MIC (Streptococcus pneumoniae [11])	MIC (Klebsiella pneumoniae [13])	MIC [15]	MIC (Aspergillus fumigatus [16])	Compound	zone of inhibition at 5000 µg/mL (Proteus vulgaris [1])	zone of inhibition at 5000 µg/mL (Bacillus subtilis [2])	zone of inhibition at 5000 µg/mL [5]	zone of inhibition at 5000 µg/mL (Aspergillus fumigatus [9])	zone of inhibition at 5000 µg/mL (Geotrichum candidum [10])	zone of inhibition at 5000 µg/mL (Streptococcus pneumoniae [12])	zone of inhibition at 5000 µg/mL [14]	zone of inhibition at 5000 µg/mL (Escherichia coli [17])	zone of inhibition at 5000 µg/mL (Klebsiella pneumoniae [18])
0.49 µg/mL (≈ 1.07 µM)	0.49 µg/mL (≈ 1.07 µM)	0.12 µg/mL (≈ 0.263 µM)	0.03 µg/mL (≈ 0.0657 µM)	3.9 µg/mL (≈ 8.54 µM)	0.98 µg/mL (≈ 2.14 µM)	0.06 µg/mL (≈ 0.131 µM)	0.98 µg/mL (≈ 2.14 µM)	0.98 µg/mL (≈ 2.14 µM)	Cc1noc(NS(=O)(=O)c2ccc(NC(=O)/C(C#N)=C/c3ccc(Cl)cc3)cc2)c1C	19.2 mm	25.6 mm	21.6 mm	20.3 mm	24.6 mm	20.3 mm	22.3 mm	22.1 mm	23.9 mm
0.12 µg/mL (≈ 0.291 µM)	31.2 µg/mL (≈ 75.8 µM)	62.5 µg/mL (≈ 152 µM)	15.6 µg/mL (≈ 37.9 µM)	–	15.6 µg/mL (≈ 37.9 µM)	0.12 µg/mL (≈ 0.291 µM)	500 µg/mL (≈ 1210 µM)	125 µg/mL (≈ 303 µM)	Cc1noc(NS(=O)(=O)c2ccc(NC(=O)/C(C#N)=C/c3ccco3)cc2)c1C	–	17.4 mm	12.1 mm	13.9 mm	14.6 mm	16.9 mm	16.2 mm	14.9 mm	15 mm
0.12 µg/mL (≈ 0.283 µM)	0.49 µg/mL (≈ 1.16 µM)	0.03 µg/mL (≈ 0.0708 µM)	0.03 µg/mL (≈ 0.0708 µM)	3.9 µg/mL (≈ 9.21 µM)	0.06 µg/mL (≈ 0.142 µM)	0.12 µg/mL (≈ 0.283 µM)	3.9 µg/mL (≈ 9.21 µM)	0.49 µg/mL (≈ 1.16 µM)	Cc1noc(NS(=O)(=O)c2ccc(NC(=O)/C(C#N)=C/c3cccnc3)cc2)c1C	19.3 mm	26.2 mm	18.7 mm	23.4 mm	25.6 mm	24.6 mm	22.3 mm	23.7 mm	24.2 mm

Continued, molecule first:

Compound	MIC (Escherichia coli [3])	MIC [4]	MIC (Geotrichum candidum [6])	MIC (Bacillus subtilis [7])	MIC (Proteus vulgaris [8])	MIC (Streptococcus pneumoniae [11])	MIC (Klebsiella pneumoniae [13])	MIC [15]	MIC (Aspergillus fumigatus [16])	zone of inhibition at 5000 µg/mL (Proteus vulgaris [1])	zone of inhibition at 5000 µg/mL (Bacillus subtilis [2])	zone of inhibition at 5000 µg/mL [5]	zone of inhibition at 5000 µg/mL (Aspergillus fumigatus [9])	zone of inhibition at 5000 µg/mL (Geotrichum candidum [10])	zone of inhibition at 5000 µg/mL (Streptococcus pneumoniae [12])	zone of inhibition at 5000 µg/mL [14]	zone of inhibition at 5000 µg/mL (Escherichia coli [17])	zone of inhibition at 5000 µg/mL (Klebsiella pneumoniae [18])
Cc1noc(NS(=O)(=O)c2ccc(NC(=O)c3cn[nH]c3N)cc2)c1C	125 µg/mL (≈ 332 µM)	31.2 µg/mL (≈ 83 µM)	7.81 µg/mL (≈ 20.7 µM)	7.81 µg/mL (≈ 20.7 µM)	500 µg/mL (≈ 1330 µM)	7.81 µg/mL (≈ 20.7 µM)	125 µg/mL (≈ 332 µM)	15.6 µg/mL (≈ 41.5 µM)	7.81 µg/mL (≈ 20.7 µM)	11 mm	18 mm	17.2 mm	18.6 mm	18.9 mm	17.8 mm	16.1 mm	13 mm	14.6 mm
Cc1noc(NS(=O)(=O)c2ccc(-n3c(S)c(C#N)c(-c4ccco4)c(C#N)c3=O)cc2)c1C	0.98 µg/mL (≈ 1.99 µM)	0.98 µg/mL (≈ 1.99 µM)	0.12 µg/mL (≈ 0.243 µM)	0.12 µg/mL (≈ 0.243 µM)	7.81 µg/mL (≈ 15.8 µM)	0.24 µg/mL (≈ 0.486 µM)	0.24 µg/mL (≈ 0.486 µM)	0.98 µg/mL (≈ 1.99 µM)	0.49 µg/mL (≈ 0.993 µM)	18.3 mm	23.6 mm	20.6 mm	22 mm	24.3 mm	22.6 mm	21.4 mm	21.6 mm	22.6 mm
COc1ccc(N/N=C(\C#N)C(=O)Nc2ccc(S(=O)(=O)Nc3onc(C)c3C)cc2)cc1	31.2 µg/mL (≈ 66.7 µM)	1.95 µg/mL (≈ 4.16 µM)	1.95 µg/mL (≈ 4.16 µM)	0.98 µg/mL (≈ 2.09 µM)	–	15.6 µg/mL (≈ 33.4 µM)	1.95 µg/mL (≈ 4.16 µM)	3.9 µg/mL (≈ 8.32 µM)	31.2 µg/mL (≈ 66.7 µM)	–	21.2 mm	18.6 mm	16.3 mm	19.8 mm	17.3 mm	20.2 mm	15.9 mm	20.2 mm
Cc1noc(NS(=O)(=O)c2ccc(NC(=O)c3c(Nc4ccccc4)sc(C#N)c3N)cc2)c1C	500 µg/mL (≈ 983 µM)	125 µg/mL (≈ 246 µM)	15.6 µg/mL (≈ 30.7 µM)	15.6 µg/mL (≈ 30.7 µM)	–	62.5 µg/mL (≈ 123 µM)	125 µg/mL (≈ 246 µM)	62.5 µg/mL (≈ 123 µM)	31.2 µg/mL (≈ 61.4 µM)	–	17.4 mm	15.2 mm	16.3 mm	17.3 mm	15.2 mm	14.2 mm	11.2 mm	13.6 mm
